Results on 1 compound are retold here after ChEMBL document CHEMBL5705897, “Characterization of WZ4003 and HTH-01-015 as selective inhibitors of the LKB1-tumour-suppressor-activated NUAK kinases” (Biochem J, 2014).

The target in assay [1] is Serine/threonine-protein kinase D1 (Homo sapiens) (UniProt Q15139). The assay can be described thus: Inhibition of recombinant human N-terminal His6-tagged PKD1 (2 to 912 residues) expressed in baculovirus infected Sf21 cells assessed as remaining activity at 1 uM using KKLNRTLSVA as substrate incubated for 30 mins in presence of [gamma-33P]ATP by filter binding method relative to control. The gist of the method: (§1)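 Screened at the International Centre for Protein Kinase Profiling against a 140-kinase panel, with inhibitor at 0.1 or 1 μM; activity expressed as percentage of DMSO control reactions, mean of triplicate reactions.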

For assay [2], the system named is MEF. The assay can be described thus: Antiproliferative activity against NUAK1+/+ MEF cells assessed as reduction in cell viability at 10 uM after 5 days by CellTiter 96 non-radioactive cell proliferation assay. The note with it: Mus musculus, time 5.0 day. It counts as functional, cell-based. The gist of the method:
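Colorimetric CellTiter 96 AQueous proliferation assay in 96-well format; 2000 cells/well seeded for U2OS, 3000 cells/well for MEFs; grown 5 days with or without 10 μM inhibitor; run in triplicate. Inhibitors dissolved in DMSO, final DMSO in medium ≤1%. MEFs cultured in DMEM/10% FBS, glutamine, non-essential amino acids, sodium pyruvate.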

Assay [3] deals with MEF. The assay is described as follows: Inhibition of NUAK1 in NUAK1+/+ MEF cells assessed as reduction in MYPT1 phosphorylation at Ser445 residues at 10 uM after 16 hrs by immunoblot analysis. The conditions noted are these: Mus musculus. The assay is classed as cell-based. The gist of the method:
(§2)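 U2OS cells or NUAK1+/+ MEFs treated with or without 10 μM inhibitor for 16 h, then 20 min in EDTA-PBS dissociation buffer with 10 μM inhibitor or DMSO; detached by tapping and 70 g 3 min spin, lysed immediately and immunoblotted for MYPT1 p-Ser445; three separate experiments.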

Assay [4] has as its target Serine/threonine-protein kinase Chk1 (Homo sapiens) (UniProt O14757). The assay can be described thus: Inhibition of recombinant human N-terminal GST-tagged CHK1 (1 to 476 residues) expressed in baculovirus infected Sf21 cells assessed as remaining activity at 1 uM using CHKtide as substrate incubated for 30 mins in presence of [gamma-33P]ATP by filter binding method relative to control. The gist of the method: as §1

Assay [5] concerns the target Serine/threonine-protein kinase BRSK2 (Homo sapiens) (UniProt Q8IWQ3). The assay is described as follows: Inhibition of recombinant human N-terminal His6-tagged BRSK2 (2 to 674 residues) expressed in baculovirus infected Sf21 cells assessed as remaining activity at 1 uM using KKLNRTLSFAEPG as substrate incubated for 30 mins in presence of [gamma-33P]ATP by filter binding method relative to control. The gist of the method: as §1

Assay [6] concerns the target Protein kinase C alpha type (Homo sapiens) (UniProt P17252). The assay can be described thus: Inhibition of recombinant human N-terminal His6-tagged PKCalpha (1 to 672 residues) expressed in baculovirus infected Sf21 cells assessed as remaining activity at 1 uM using Histone H1 as substrate incubated for 30 mins in presence of [gamma-33P]ATP by filter binding method relative to control. The method, boiled down: as §1

The target of assay [7] is Mitogen-activated protein kinase kinase kinase 11 (Homo sapiens) (UniProt Q16584). The assay is described as follows: Inhibition of recombinant human N-terminal GST-tagged MLK3 (96 to 386 residues) expressed in baculovirus infected Sf21 cells assessed as remaining activity at 1 uM using MBP as substrate incubated for 30 mins in presence of [gamma-33P]ATP by filter binding method relative to control. The gist of the method: as §1
Sequence of Mitogen-activated protein kinase kinase kinase 11 (Homo sapiens) (Q16584 whole entry, looked up, the tested form may be a part): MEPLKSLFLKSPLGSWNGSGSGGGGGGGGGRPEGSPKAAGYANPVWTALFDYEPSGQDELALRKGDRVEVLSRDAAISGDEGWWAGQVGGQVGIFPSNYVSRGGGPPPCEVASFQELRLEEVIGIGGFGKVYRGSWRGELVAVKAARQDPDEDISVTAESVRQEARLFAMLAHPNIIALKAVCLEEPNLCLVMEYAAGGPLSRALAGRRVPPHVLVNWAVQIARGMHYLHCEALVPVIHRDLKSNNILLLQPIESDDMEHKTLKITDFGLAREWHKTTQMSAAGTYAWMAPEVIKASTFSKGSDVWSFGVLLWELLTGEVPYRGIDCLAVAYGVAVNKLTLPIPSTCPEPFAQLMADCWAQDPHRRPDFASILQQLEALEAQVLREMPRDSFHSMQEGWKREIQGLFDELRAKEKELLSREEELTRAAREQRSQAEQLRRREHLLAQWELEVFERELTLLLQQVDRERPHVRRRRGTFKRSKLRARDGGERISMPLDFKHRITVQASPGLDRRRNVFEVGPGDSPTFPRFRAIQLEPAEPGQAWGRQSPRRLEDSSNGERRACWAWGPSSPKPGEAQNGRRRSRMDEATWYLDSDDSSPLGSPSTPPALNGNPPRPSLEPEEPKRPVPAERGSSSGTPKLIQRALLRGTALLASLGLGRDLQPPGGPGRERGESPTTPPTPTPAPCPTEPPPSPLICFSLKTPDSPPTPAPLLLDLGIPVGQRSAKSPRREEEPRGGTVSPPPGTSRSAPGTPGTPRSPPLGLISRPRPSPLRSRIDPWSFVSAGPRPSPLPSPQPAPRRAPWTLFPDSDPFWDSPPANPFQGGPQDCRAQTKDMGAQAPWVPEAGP

Assay [8] has as its target Ribosomal protein S6 kinase alpha-1 (Homo sapiens) (UniProt Q15418). The assay can be described thus: Inhibition of recombinant human N-terminal His6-tagged RSK1 (1 to 735 residues) expressed in baculovirus infected Sf21 cells assessed as remaining activity at 1 uM using KKLNRTLSVA as substrate incubated for 30 mins in presence of [gamma-33P]ATP by filter binding method relative to control. The gist of the method:
as §1

The target in assay [9] is cAMP-dependent protein kinase catalytic subunit alpha (Homo sapiens) (UniProt P17612). The assay can be described thus: Inhibition of recombinant human N-terminal GST-tagged PKAalpha (2 to 351 residues) expressed in Escherichia coli assessed as remaining activity at 1 uM using Kemptide as substrate incubated for 30 mins in presence of [gamma-33P]ATP by filter binding method relative to control. The method, boiled down: as §1

The target of assay [10] is T1, NUAK family SNF1-like kinase 1 (Homo sapiens) (UniProt O60285).
T1 sequence (whole entry): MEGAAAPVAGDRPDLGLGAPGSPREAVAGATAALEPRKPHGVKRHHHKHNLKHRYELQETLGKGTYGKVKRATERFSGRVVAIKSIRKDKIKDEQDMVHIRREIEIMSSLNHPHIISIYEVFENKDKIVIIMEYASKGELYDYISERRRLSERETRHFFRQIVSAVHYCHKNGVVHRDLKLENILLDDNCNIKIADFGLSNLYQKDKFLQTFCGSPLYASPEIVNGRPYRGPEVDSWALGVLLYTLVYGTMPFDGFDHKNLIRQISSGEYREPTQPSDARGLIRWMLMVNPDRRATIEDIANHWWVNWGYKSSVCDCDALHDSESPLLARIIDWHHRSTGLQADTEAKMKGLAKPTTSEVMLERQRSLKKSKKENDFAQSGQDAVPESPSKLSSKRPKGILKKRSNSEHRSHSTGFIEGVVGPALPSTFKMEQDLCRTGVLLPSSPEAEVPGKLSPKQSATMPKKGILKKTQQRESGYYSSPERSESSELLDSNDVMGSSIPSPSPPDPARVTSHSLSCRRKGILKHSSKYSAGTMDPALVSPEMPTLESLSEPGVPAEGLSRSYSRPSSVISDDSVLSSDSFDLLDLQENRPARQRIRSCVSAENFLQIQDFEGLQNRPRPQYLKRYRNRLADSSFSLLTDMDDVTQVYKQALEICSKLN
The assay can be described thus: Inhibition of NUAK1 in HEK293 cells assessed as reduction in MYPT1 phosphorylation at Ser445 residue incubated for 16 hrs by immunoblot analysis. The note with it: dose 3-10 µM. The assay is classed as cell-based. The method, boiled down:
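HEK-293 cells exposed to inhibitor or DMSO for 16 h; medium replaced by EDTA-PBS dissociation buffer with the same inhibitor concentration to induce detachment (gentle tapping, 70 g, 3 min); cells lysed at once; MYPT1 immunoprecipitated from 0.5 mg lysate, blotted for p-Ser445 and total MYPT1; repeated three times.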
(A western blot detects proteins with antibodies after separation by electrophoresis.)

The target of assay [11] is T1, NUAK family SNF1-like kinase 1 (Homo sapiens). The assay can be described thus: Inhibition of NUAK1 in human U2OS cells assessed as reduction in MYPT1 phosphorylation at Ser445 residues at 10 uM after 16 hrs by immunoblot analysis. It counts as cell-based. The gist of the method: as §2
The subject of assay [12] is U2OS. The assay is described as follows: Inhibition of cell invasion in human U2OS cells at 10 uM incubated for 16 hrs by matrigel based transwell assay. The assay is classed as functional. The method, boiled down: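 Growth-factor-reduced Matrigel Transwell invasion: U2OS cells serum-deprived 2 h, detached, 2.5×10^5 cells in DMEM/1% BSA added to upper chambers in triplicate, DMEM/10% FBS as chemoattractant below; 16 h at 37 °C, 5% CO2 with or without 10 μM inhibitor in both compartments; cells on lower filter face fixed, stained, imaged ×10 and counted; mean ± S.D.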

Assay [13] has as its target MAP/microtubule affinity-regulating kinase 3 (Homo sapiens) (UniProt P27448). The assay is described as follows: Inhibition of recombinant human N-terminal His6-tagged MARK3 (2 to 729 residues) expressed in baculovirus infected Sf21 cells assessed as remaining activity at 1 uM using CHKtide as substrate incubated for 30 mins in presence of [gamma-33P]ATP by filter binding method relative to control. The method, boiled down: as §1

The source made the active and inactive calls. The rule behind the calls is not given here.

Sequence of MAP/microtubule affinity-regulating kinase 3 (Homo sapiens) (P27448 whole entry, looked up, the tested form may be a part): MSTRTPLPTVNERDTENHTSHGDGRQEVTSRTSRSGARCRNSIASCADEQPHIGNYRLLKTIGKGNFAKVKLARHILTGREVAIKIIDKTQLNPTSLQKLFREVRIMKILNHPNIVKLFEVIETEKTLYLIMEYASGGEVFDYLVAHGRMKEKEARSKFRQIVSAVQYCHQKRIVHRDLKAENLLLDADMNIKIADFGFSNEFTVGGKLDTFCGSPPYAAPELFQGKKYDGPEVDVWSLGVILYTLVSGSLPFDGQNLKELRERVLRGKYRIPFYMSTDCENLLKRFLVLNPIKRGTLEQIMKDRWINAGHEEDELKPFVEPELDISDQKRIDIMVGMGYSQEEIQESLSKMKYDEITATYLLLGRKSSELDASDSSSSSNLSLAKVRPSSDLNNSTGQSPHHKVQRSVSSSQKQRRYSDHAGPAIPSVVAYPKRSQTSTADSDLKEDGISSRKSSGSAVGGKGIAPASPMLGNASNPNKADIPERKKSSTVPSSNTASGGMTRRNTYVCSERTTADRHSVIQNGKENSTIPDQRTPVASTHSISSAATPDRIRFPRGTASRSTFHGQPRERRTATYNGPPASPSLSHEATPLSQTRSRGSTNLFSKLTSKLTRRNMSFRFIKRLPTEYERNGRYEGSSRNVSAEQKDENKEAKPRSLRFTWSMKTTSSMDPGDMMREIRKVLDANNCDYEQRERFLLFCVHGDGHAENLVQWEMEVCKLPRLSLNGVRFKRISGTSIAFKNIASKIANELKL
Sequence of Serine/threonine-protein kinase Chk1 (Homo sapiens) (O14757 whole entry, the tested form may be a part): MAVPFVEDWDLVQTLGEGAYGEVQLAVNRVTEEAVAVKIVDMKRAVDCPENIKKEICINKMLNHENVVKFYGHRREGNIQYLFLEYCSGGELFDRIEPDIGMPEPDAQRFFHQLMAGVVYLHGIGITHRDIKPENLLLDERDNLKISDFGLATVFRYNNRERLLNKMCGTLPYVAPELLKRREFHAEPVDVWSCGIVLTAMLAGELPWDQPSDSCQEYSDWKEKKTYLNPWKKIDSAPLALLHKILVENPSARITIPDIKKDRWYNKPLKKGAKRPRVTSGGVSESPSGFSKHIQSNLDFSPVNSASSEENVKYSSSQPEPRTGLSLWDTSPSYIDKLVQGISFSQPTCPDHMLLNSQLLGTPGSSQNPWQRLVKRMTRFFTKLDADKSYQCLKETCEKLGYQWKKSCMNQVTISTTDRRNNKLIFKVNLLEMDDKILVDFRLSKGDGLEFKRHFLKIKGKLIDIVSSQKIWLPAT
Sequence of Ribosomal protein S6 kinase alpha-1 (Homo sapiens) (Q15418 whole entry, the tested form may be a part): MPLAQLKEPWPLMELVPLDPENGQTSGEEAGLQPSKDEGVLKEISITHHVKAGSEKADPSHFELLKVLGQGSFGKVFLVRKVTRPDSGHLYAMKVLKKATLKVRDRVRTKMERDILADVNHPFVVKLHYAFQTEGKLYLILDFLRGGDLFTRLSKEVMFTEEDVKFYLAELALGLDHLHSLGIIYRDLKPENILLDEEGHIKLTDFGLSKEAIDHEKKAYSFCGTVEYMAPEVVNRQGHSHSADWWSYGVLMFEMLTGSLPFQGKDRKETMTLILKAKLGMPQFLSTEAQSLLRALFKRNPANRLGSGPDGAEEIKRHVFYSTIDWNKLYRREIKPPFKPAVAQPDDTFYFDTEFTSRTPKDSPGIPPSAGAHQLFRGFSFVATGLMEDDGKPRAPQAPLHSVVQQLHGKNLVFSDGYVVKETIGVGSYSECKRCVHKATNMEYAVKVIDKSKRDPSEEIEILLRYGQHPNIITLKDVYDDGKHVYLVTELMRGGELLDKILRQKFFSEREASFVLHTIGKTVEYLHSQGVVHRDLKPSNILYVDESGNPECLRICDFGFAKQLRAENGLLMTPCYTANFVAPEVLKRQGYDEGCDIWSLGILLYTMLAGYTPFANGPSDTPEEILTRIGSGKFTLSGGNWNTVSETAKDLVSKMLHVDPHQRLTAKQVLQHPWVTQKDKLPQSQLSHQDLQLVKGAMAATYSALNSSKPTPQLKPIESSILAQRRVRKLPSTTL
Sequence of Serine/threonine-protein kinase BRSK2 (Homo sapiens) (Q8IWQ3 whole entry, the tested form may be a part): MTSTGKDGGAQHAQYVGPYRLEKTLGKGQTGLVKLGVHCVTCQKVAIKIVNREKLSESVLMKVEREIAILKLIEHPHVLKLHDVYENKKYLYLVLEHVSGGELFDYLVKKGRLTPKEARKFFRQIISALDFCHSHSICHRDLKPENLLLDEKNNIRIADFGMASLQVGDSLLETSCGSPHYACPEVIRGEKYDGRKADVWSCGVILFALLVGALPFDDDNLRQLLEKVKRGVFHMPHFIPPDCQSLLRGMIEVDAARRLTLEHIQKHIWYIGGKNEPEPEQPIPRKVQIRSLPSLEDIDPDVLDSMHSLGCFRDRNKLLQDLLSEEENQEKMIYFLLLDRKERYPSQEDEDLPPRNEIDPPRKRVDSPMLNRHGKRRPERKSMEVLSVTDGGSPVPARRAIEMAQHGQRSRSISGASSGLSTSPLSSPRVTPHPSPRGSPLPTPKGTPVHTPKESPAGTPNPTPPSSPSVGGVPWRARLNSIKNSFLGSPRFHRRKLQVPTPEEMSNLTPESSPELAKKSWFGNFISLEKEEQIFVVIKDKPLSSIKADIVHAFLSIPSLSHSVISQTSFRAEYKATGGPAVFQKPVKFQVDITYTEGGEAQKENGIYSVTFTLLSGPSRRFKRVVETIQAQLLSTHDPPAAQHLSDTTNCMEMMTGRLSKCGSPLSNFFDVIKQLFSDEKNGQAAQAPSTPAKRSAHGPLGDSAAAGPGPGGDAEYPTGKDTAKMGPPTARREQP

On to `CCC(=O)Nc1cccc(Oc2nc(Nc3ccc(N4CCN(C)CC4)cc3OC)ncc2Cl)c1`, for which the Activity in assay [1] worked out at 57%; in assay [4] it was 58%; in assay [5], 75%; in assay [6], 77%; in [7] it was 73%; in [8], 67%. The results for the Activity in assay [9] and in [13] were 84% and 51%, respectively. Besides, the inhibition result in assay [2], in assay [3], in assay [11] and in assay [12] was “Active” in each case. Also, the inhibition entry in assay [10] is “Dose-Dependent Effect”.
